Published values gathered from unrelated publications.
Each line is one published result; the experiments were not run side by side.
Target: Serine/threonine-protein kinase TAO1 (TAOK1, Homo sapiens, UniProt Q7L7X3)
Sequence (Q7L7X3 1-1001, as in one of the studies): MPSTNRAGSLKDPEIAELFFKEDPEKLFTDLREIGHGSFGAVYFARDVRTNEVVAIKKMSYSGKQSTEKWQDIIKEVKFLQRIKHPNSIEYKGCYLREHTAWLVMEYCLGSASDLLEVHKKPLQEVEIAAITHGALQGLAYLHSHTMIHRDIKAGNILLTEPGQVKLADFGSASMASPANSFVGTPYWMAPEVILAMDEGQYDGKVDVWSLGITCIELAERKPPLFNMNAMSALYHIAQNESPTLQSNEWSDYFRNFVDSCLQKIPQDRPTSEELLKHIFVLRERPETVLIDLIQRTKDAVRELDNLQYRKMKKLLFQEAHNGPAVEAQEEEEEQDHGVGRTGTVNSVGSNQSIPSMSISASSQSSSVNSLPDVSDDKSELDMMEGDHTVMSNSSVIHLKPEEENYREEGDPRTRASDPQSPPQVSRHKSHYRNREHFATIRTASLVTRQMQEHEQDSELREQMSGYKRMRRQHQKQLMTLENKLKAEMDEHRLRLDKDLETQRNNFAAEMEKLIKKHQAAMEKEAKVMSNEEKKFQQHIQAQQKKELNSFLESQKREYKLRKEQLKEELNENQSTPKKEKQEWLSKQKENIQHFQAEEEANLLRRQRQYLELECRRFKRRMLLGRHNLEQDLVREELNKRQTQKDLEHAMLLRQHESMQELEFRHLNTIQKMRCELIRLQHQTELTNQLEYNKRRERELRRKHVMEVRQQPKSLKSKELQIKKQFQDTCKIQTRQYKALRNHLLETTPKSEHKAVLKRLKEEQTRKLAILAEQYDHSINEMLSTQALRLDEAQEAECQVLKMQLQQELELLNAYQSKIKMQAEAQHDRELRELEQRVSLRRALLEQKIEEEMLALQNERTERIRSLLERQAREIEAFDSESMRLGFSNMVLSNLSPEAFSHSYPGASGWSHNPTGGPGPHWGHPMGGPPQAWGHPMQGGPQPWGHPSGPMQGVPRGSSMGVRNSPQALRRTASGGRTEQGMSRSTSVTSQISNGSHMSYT

CNCc1ccccc1-c1csc([C@H](C)Nc2nc(C)nc3cc(OC)c(OC)cc23)c1  remaining binding (cell-free assay; competition with immobilised ligand; 1 µM): 100%
C=CC(=O)N1CCC(C(=O)NCC(=O)N2CCN(c3nc(-c4cnc(N)nc4C(F)F)nc(N4CCOCC4)n3)CC2)CC1  remaining binding (binding; competition with immobilised ligand; 1 µM): 80%
O=C1NC(c2ccccn2)Sc2ccccc21 (stereo not shown)  remaining binding (cell-free assay; competition with immobilised ligand; 1 µM): 96%
O=C(NCCCN1CCOCC1)c1ccc(Nc2nccc(-c3cc4ccccc4s3)n2)cc1  remaining binding (binding; competition with immobilised ligand; 1 µM): 82%
CN(C)c1nccc(-c2cnc3ncccn23)n1  remaining binding (binding; 1 µM): 59%
Nc1cnc(N2CCc3cc(S(=O)(=O)Nc4c(F)cc(Cl)cc4F)cc(N4CCCC4=O)c32)nc1  remaining binding (cell-free assay; competition with immobilised ligand; 1 µM): 80%
F[C@@H]1CCN(c2nccc(-c3cnn4ncccc34)n2)C1  remaining binding (binding; 1 µM): 100%
COc1ncc2cc3ccccc3nc2c1C#N  remaining binding (cell-free assay; competition with immobilised ligand; 5 µM): 100%
FC(F)(F)Oc1cccc(-c2cnc3ccc(-c4ccncc4)nn23)c1  remaining binding (binding; competition with immobilised ligand; 5 µM): 40%
O=C(O)[C@@H]1[C@@H](Cn2nnc3ccccc3c2=O)CC[C@H]1C(=O)c1ccc(OCCC2CCOCC2)cc1  remaining binding (cell-free assay; competition with immobilised ligand; 1 µM): 100%
CNC(=O)[C@@H]1CC[C@@H](n2c(-c3ccc4cnccc4c3)nc3ccc(C(=O)NCc4cccc(C(N)=O)c4)cc32)C1  remaining binding (binding; competition with immobilised ligand; 1 µM): 100%
N[C@@H]1CCN(c2nccc(-c3cnn4ncccc34)n2)C1  remaining binding (binding; 1 µM): 100%
COc1cnc(Nc2cccc(S(N)(=O)=O)c2)nc1N1CCN(c2ccccc2)CC1  remaining binding (binding; competition with immobilised ligand; 1 µM): 80%
O=C(NCCCN1CCOCC1)c1ccc(Nc2ncc(Cl)c(-c3ccc(Cl)s3)n2)cc1  remaining binding (binding; competition with immobilised ligand; 1 µM): 43%
c1cnn2ncc(-c3ccnc(N4CCC45COC5)n3)c2c1  remaining binding (binding; 1 µM): 58%
O=C(NCc1ncc(C(F)(F)F)cc1Cl)c1ccc2c(c1)C1(CCS(=O)(=O)CC1)[C@@H](C1CC1)N2S(=O)(=O)c1ccc(F)cc1  remaining binding (cell-free assay; competition with immobilised ligand; 1 µM): 91%
CN(c1nccc(-c2cnn3ncccc23)n1)C1CC1  remaining binding (binding; 1 µM): 100%
O=C(c1ccc(Nc2ncc(Cl)c(-c3cc4ccccc4s3)n2)cc1)N1CCC(N2CCCC2)CC1  remaining binding (binding; competition with immobilised ligand; 1 µM): 50%
C[C@@H]1CCN(c2nccc(-c3cnn4ncccc34)n2)C1  remaining binding (binding; 1 µM): 83%
CN(C(=O)c1ccccc1)c1cc(N(C)c2ccc3c(c2)CCc2ccc(C(=O)NCCN4CCOCC4)cc2C3=O)ccc1F  remaining binding (cell-free assay; competition with immobilised ligand; 1 µM): 81%
Nc1ncc2c(n1)-c1c([nH]c3ccc(C#CC4CC4)cc13)CCCC2  remaining binding (binding; competition with immobilised ligand; 1 µM): 97%
O=C(NCC1CCOCC1)c1n[nH]cc1NC(=O)c1c(F)cccc1F  remaining binding (binding; competition with immobilised ligand; 1 µM): 83%
